Experimental data: ChEMBL document CHEMBL1129751, “2-Iminopiperidine and other 2-iminoazaheterocycles as potent inhibitors of human nitric oxide synthase isoforms” (J Med Chem, 1996)

Key:
[1] = Selectivity is defined as the ratio of the IC50(hecNOS) to IC50(hiNOS)
In short: (§1)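 Ratio of IC50 for the endothelial or neuronal isoform to IC50 for the inducible isoform. All three recombinant human enzymes were assayed by [3H]arginine-to-[3H]citrulline conversion at 30 µM final L-arginine, 37 °C for 15 min. Both constitutive isoforms had 40 nM calmodulin. Each compound tested at eight concentrations.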

[2] = Selectivity is defined as the ratio of the IC50(hncNOS) to IC50(hiNOS); in short: as §1
Nitric oxide synthase 1 = Nitric oxide synthase 1 (Homo sapiens, UniProt P29475); assay: Inhibitory activity against human Neuronal nitric oxide synthase
Chain of Nitric oxide synthase 1 (P29475 whole entry): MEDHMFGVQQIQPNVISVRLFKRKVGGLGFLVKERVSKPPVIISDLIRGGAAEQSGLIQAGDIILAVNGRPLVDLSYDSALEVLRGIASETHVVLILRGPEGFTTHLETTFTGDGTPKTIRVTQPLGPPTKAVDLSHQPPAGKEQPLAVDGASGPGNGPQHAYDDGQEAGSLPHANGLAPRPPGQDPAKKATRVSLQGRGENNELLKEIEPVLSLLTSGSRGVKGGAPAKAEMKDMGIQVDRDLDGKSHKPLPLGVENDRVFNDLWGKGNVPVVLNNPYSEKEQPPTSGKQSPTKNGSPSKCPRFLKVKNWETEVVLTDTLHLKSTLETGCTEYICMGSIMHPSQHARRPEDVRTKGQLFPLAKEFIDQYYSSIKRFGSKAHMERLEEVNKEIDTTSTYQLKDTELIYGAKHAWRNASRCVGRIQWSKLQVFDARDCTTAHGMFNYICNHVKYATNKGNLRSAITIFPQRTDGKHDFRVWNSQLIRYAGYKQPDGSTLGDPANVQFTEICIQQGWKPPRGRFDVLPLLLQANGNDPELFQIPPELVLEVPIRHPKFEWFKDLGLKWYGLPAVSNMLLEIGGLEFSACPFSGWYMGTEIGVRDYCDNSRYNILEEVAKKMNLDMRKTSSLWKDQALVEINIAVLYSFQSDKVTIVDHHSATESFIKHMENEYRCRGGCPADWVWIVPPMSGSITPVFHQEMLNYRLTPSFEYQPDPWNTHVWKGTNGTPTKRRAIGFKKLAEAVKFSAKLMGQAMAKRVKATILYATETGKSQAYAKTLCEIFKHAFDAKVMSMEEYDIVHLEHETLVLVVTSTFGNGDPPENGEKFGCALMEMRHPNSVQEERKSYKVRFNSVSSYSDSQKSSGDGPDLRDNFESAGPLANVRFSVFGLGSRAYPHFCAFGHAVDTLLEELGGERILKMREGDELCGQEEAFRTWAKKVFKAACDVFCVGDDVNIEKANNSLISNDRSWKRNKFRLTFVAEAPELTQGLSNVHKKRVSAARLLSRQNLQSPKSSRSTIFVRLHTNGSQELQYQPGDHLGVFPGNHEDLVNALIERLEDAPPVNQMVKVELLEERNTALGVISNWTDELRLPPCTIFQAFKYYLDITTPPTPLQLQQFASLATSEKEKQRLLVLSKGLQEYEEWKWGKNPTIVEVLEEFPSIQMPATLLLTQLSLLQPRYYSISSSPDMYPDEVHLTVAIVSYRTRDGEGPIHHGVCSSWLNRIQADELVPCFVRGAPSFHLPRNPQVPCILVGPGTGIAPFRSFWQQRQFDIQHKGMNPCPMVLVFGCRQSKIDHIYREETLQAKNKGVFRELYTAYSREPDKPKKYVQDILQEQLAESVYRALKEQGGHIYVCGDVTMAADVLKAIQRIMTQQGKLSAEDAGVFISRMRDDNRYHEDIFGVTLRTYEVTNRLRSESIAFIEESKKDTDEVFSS

Nitric oxide synthase 3 = molecular target: T1, Nitric oxide synthase 3 (Homo sapiens, UniProt P29474); assay: Inhibitory activity against human Endothelial nitric oxide synthase
T1 sequence (P29474 whole entry): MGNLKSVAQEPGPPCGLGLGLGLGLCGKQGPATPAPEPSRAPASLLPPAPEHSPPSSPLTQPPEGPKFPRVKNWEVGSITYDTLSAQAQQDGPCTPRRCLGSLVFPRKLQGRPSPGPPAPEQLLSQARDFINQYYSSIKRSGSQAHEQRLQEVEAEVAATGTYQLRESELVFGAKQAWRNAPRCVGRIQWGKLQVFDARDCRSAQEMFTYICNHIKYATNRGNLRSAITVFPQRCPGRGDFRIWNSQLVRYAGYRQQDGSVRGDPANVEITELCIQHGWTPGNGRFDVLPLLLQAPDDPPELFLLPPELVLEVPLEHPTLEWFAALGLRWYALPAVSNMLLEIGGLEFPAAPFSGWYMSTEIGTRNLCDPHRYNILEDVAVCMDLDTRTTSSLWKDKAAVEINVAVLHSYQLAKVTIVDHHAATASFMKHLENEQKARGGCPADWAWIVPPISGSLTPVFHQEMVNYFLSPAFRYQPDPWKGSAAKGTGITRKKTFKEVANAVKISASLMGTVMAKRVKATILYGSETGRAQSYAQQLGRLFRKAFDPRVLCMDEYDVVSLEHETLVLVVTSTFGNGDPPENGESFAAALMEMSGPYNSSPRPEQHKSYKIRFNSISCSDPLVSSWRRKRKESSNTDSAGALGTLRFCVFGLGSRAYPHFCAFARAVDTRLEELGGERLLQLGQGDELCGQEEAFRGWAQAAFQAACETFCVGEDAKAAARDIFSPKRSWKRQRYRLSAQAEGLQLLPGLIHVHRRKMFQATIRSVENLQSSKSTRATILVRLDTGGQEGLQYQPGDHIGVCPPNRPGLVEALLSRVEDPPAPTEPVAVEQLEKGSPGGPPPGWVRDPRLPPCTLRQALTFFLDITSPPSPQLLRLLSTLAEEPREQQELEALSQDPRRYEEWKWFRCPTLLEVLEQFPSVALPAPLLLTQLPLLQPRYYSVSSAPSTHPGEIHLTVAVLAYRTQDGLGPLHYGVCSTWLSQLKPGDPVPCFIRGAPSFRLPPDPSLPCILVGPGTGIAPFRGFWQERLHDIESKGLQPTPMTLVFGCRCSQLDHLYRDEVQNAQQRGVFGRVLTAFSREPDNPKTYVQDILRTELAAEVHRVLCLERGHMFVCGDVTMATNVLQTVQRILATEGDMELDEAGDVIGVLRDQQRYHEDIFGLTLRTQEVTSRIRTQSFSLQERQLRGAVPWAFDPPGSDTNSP
In short: (§2)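 Recombinant human enzymes expressed in Sf9 cells by baculovirus and partially purified on DEAE-Sepharose from soluble extracts. Assay in 50 mM Tris pH 7.6 with BSA, DTT, CaCl2, FAD, tetrahydrobiopterin, NADPH, 30 µM final L-arginine with L-[2,3-3H]arginine. Endothelial form also given 40 nM calmodulin. 15 min at 37 °C, stopped with EGTA buffer. [3H]citrulline isolated on cation exchange and counted. IC50 from eight concentrations, at least duplicate.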

[3] = molecular target: Nitric oxide synthase, inducible (Homo sapiens, UniProt P35228); assay: Inhibitory activity against human inducible nitric oxide synthase; in short: as §2
Chain of Nitric oxide synthase, inducible (P35228 whole entry): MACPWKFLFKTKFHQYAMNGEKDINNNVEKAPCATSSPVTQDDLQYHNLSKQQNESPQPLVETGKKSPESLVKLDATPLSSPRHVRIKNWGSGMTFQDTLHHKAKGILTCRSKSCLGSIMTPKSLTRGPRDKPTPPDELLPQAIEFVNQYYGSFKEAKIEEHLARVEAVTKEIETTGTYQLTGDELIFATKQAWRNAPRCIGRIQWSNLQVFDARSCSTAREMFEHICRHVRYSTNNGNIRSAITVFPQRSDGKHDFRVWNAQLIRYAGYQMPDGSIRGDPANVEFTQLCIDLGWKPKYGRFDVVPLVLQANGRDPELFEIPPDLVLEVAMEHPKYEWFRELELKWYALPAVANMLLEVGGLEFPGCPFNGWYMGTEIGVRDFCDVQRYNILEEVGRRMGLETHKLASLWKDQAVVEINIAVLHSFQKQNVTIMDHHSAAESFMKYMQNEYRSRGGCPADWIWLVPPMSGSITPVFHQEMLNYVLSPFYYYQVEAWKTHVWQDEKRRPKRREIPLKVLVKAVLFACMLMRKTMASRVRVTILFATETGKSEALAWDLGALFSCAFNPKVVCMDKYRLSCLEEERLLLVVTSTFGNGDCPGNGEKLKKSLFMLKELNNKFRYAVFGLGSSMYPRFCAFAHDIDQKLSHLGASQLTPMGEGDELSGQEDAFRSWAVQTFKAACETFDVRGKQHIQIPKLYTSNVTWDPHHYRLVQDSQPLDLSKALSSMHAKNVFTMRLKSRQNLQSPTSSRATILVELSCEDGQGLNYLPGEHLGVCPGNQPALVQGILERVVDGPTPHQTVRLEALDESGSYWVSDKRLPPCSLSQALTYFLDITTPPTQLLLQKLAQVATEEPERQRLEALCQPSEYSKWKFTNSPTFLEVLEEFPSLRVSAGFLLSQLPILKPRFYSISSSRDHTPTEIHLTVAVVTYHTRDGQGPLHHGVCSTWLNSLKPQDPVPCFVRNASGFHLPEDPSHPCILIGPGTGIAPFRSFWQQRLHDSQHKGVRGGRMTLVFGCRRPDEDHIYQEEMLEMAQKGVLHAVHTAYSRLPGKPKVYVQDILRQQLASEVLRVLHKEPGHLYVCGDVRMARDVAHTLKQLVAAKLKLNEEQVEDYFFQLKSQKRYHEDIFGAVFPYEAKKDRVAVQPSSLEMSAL

| Structure (SMILES) | Selectivity [1] | Selectivity [2] | IC50 (Nitric oxide synthase 1) | IC50 (Nitric oxide synthase 3) | IC50 [3] |
| --- | --- | --- | --- | --- | --- |
| N/C1=N/CCCCCC1 | 5.9 | 1 |  |  |  |
| N=C1CCCCCCCN1 |  |  | 6.8 µM | 90 µM | 9.8 µM |
| NC1=NCCC1 | 3.6 | 0.8 | 20 µM | 93 µM | 26 µM |
| N/C1=N/CCCCCCC1 | 9.2 | 0.7 |  |  |  |
| NC1=NCCCN1 | 3.5 | 0.7 | 17 µM | 87 µM | 25 µM |
| CC(=N)NCCCC[C@H](N)C(=O)O [L-NIL] | 30 | 13 | 61 µM | 138 µM | 4.6 µM |

More lines, in order of falling IC50 (Nitric oxide synthase 3), values ahead:

| Selectivity [1] | Selectivity [2] | IC50 (Nitric oxide synthase 1) | IC50 (Nitric oxide synthase 3) | IC50 [3] | Structure (SMILES) |
| --- | --- | --- | --- | --- | --- |
|  |  | 10 µM | 59 µM | 10 µM | NC1=NCCCCCC1 |
| 8 | 1.8 | 3.5 µM | 16 µM | 2 µM | NC1=NCCCCC1 |
| 4.6 | 2.1 | 3.7 µM | 8.2 µM | 1.8 µM | NC1=NCCCO1 |
| 2.4 | 1.1 | 3.2 µM | 7.1 µM | 2.9 µM | NC1=NCCCS1 |
|  |  |  | 4.7 µM | 1 µM | N=C1CCCCN1 |
